Consider four compounds from ChEMBL document CHEMBL1122469, “Synthesis of 1-(aminomethyl)-1,2,3,4-tetrahydroisoquinolines and their actions at adrenoceptors in vivo and in vitro” (J Med Chem, 1983).

In assay [1] the target is T1, Adrenergic receptor beta (Homo sapiens, UniProt P08588+P07550+P13945). In words: Beta adrenergic receptor antagonistic activity in guinea pig, isolated, carbachol-contracted tracheal preparations. In kind it is functional, Cavia porcellus. The conditions noted are these: target entry is the homologue from another species. In a few lines:
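Guinea pig trachea contracted with carbachol 10 µmol/L, 0.02 N resting tension, Krebs–Henseleit bath. Isoproterenol relaxation curves before and 15 min after antagonist, repeated at higher concentrations after washing. pA2 and slope from Schild plot (Arunlakshana–Schild). Slope difference from 1.0 tested by Student's t test.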

Assay [2] concerns the target T1, Adrenergic receptor beta. In words: Beta adrenergic receptor agonist activity at compound concentration of 100 ug/mL in guinea pig, isolated, carbachol-contracted tracheal preparations. In kind it is functional. The conditions noted are these: Cavia porcellus; target entry is the homologue from another species.
Assay [3] has as its target T1, Adrenergic receptor beta. As to the kind of experiment: Beta adrenergic receptor agonist activity in guinea pig, isolated, spontaneously beating, right atrial preparation. Conditions: Cavia porcellus; Cardiac atrium; target entry is the homologue from another species. In kind it is functional, tissue-based. The method, boiled down:
(§1)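 Right atria from guinea pigs (300–400 g, either sex) killed by cervical dislocation, in 10-mL Krebs–Henseleit baths under 0.02 N tension, spontaneously beating; rate read by tachograph. Two cumulative isoproterenol curves, then one test-compound curve, 30-min intervals, three washes after each. The second isoproterenol curve was the reference, with a desensitization correction (factor 1.2). Intrinsic activity relative to isoproterenol = 1. Ratio = molar EC50 of drug ÷ molar EC50 of isoproterenol, same experiment.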

Assay [4] addresses T1, Adrenergic receptor beta. In words: Beta adrenergic receptor agonist activity in reserpine pre-treated guinea pig, isolated, spontaneously beating, right atrial preparation. In kind it is functional, tissue-based. The conditions noted are these: Cavia porcellus; Cardiac atrium; target entry is the homologue from another species. The method, boiled down:
(§2)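 Guinea pigs given reserpine 5 mg/kg i.p., atria removed 18–24 h later and tested with tyramine 17 µmol/L beforehand. Spontaneously beating right atria in Krebs–Henseleit under 0.02 N tension, rate recorded. Cumulative isoproterenol curves (second used, corrected) and one test curve at 30-min intervals. Ratio = molar concentration at 50% own maximum ÷ isoproterenol equivalent, same experiment.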

A short description of assay [5]: Ratio of compound Emax(50) to that of isoproterenol Emax(50) in guinea pig, isolated, spontaneously beating, right atrial preparation; Expressed as drug Emax(50)/Iso Emax(50) mean. In kind it is functional, Cardiac atrium. The method, boiled down: as §1
Assay [6] has as its system Felis catus. As to the kind of experiment: Activity ratio of molar concentration to molar concentration of isoproterenol in HR in choralose anaesthetized cats. In kind it is functional. The method, boiled down:
(§3)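 Chloralose (80 mg/kg) plus sodium phenobarbitone (6 mg/kg) i.p.-anesthetized, bilaterally vagotomized cats (2.3–3.6 kg, either sex), spontaneously breathing via tracheal cannula. Brachial vein injection in 0.9% NaCl. Carotid blood pressure and pulse-triggered heart rate recorded. Concurrent cumulative dose–response curves followed isoproterenol. Ratio = molar dose giving 50% of own maximum ÷ isoproterenol molar dose giving 50% of its maximum, same animal.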

Assay [7] in a line: Ratio of compound Emax(50) to that of isoproterenol Emax(50) in reserpine-pretreated, guinea pig, isolated, spontaneously beating, right atrial preparation; Expressed as drug Emax(50)/Iso Emax(50) mean. In kind it is functional, Cardiac atrium. The method, boiled down: as §2
The target of assay [8] is T1, Adrenergic receptor beta. As to the kind of experiment: Beta adrenergic receptor antagonistic activity in reserpine pre-treated guinea pig, isolated, spontaneously beating, right atrial preparation. In kind it is functional, tissue-based, Cavia porcellus, Cardiac atrium. Conditions: target entry is the homologue from another species.
Assay [9] addresses T1, Adrenergic receptor beta. As to the kind of experiment: Beta adrenergic receptor agonist activity a in guinea pig, isolated, carbachol-contracted tracheal preparations. In kind it is functional. The conditions noted are these: Cavia porcellus; target entry is the homologue from another species. In a few lines: (§4)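 Guinea pigs (300–400 g, either sex) killed by cervical dislocation. Trachea mounted in a 10-mL bath of Krebs–Henseleit under 0.02 N resting tension. Tone raised submaximally with carbachol 10 µmol/L, and relaxation recorded. Cumulative test-compound curves went up to 100 µg/mL, referenced to isoproterenol (=1). Where no maximum was reached, values reflect the 100 µg/mL response. Ratios were taken at 15% of isoproterenol maximum.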

Assay [10] addresses T1, Adrenergic receptor beta. In words: Beta adrenergic receptor antagonistic activity in reserpine pre-treated guinea pig, isolated, spontaneously beating, right atrial preparation; NA = No antagonism of isoproterenol responses up to 2.2 x 10E-8 mol/L. In kind it is functional, tissue-based. The conditions noted are these: Cavia porcellus; Cardiac atrium; target entry is the homologue from another species. In a few lines: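 Guinea pigs given reserpine 5 mg/kg i.p. 18–24 h before tissue removal, then checked with tyramine 17 µmol/L. Spontaneously beating right atrium held in Krebs–Henseleit at 0.02 N tension, with rate read by tachograph. Isoproterenol cumulative curves were run before and 15 min after adding the test drug, then repeated after washing at higher drug concentration. pA2 was determined by the Arunlakshana–Schild method.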

Assay [11] deals with T1, Adrenergic receptor beta. As to the kind of experiment: Beta adrenergic receptor agonist activity in guinea pig, isolated, carbachol-contracted tracheal preparations. In kind it is functional. The conditions noted are these: Cavia porcellus; target entry is the homologue from another species. In a few lines:
as §4

Assay [12] concerns the target T1, Adrenergic receptor beta. As to the kind of experiment: Beta adrenergic receptor antagonistic activity in guinea pig, isolated, carbachol-contracted tracheal preparations; NA = No antagonism of isoproterenol responses up to 2.2 x 10E-8 mol/L. In kind it is functional. The conditions noted are these: Cavia porcellus; target entry is the homologue from another species.

The test system of assay [13] is Felis catus. In words: Activity ratio of molar concentration to molar concentration of isoproterenol in DBP in choralose anaesthetized cats. In kind it is functional. In a few lines:
as §3

The term pA2 denotes a measure of antagonist potency on a negative log scale.

Molecules are shown by their SMILES. Active and inactive are the calls of the source. The calls are words filed in the database; no cut-off is given here.

As to `CC(C)(C)NCC1NCCc2cc(O)c(O)cc21` (centres undefined), the pA2 was 5.76 at Adrenergic receptor beta [1] and 4.68 on Adrenergic receptor beta [8]. The Intrinsic activity came out at 0.18 at Adrenergic receptor beta [2], 0.14 on Adrenergic receptor beta [3] and 0.29 on Adrenergic receptor beta [4]. Moreover, the pD2 on Adrenergic receptor beta [2] was found to be 3.51; at Adrenergic receptor beta [3] it was 5.1; at Adrenergic receptor beta [4], 5.23. The Ratio stood at 2100 in assay [5] and 3600 in [7]. In addition, the Activity ratio in the assay with Felis catus [6] is 900.

With `Oc1ccc(CC2NCCc3cc(O)c(O)cc32)cc1O` (centres undefined), the values for the Intrinsic activity on Adrenergic receptor beta [3], on Adrenergic receptor beta [9] and on Adrenergic receptor beta [4] were 0.94, 0.62 and 0.95, respectively. For the same compound, the pD2 turned out to be 6.96 on Adrenergic receptor beta [3], 7.05 at Adrenergic receptor beta [4] and 6.45 at Adrenergic receptor beta [11]. In addition, the pA2 entry on Adrenergic receptor beta [10] and at Adrenergic receptor beta [12] was “inactive” throughout. The Ratio stood at 26 in [5] and 38 in assay [7].

Take `CC(C)NCC1NCCc2cc(O)c(O)cc21` (centres undefined): the pA2 on Adrenergic receptor beta [1] worked out at 5.05; at Adrenergic receptor beta [8] it was 4.84. Moreover, the Intrinsic activity at Adrenergic receptor beta [2] amounted to 0.06; on Adrenergic receptor beta [3], 0.42; at Adrenergic receptor beta [4] it was 0.59. Further, the results for the pD2 at Adrenergic receptor beta [2], at Adrenergic receptor beta [3] and at Adrenergic receptor beta [4] were 3.49, 5.05 and 5.18, respectively. The results for the Ratio in assay [5] and in [7] were 2700 and 4400, respectively. Moreover, the Activity ratio in the assay with Felis catus [6] amounted to 1700; with Felis catus [13], 2200.

For `NCC1NCCc2cc(O)c(O)cc21` (centres undefined), the pA2 on Adrenergic receptor beta [1] is listed as 4.66; at Adrenergic receptor beta [8], 4.63. Further, the Intrinsic activity was determined as 0.2 at Adrenergic receptor beta [2], 0.7 at Adrenergic receptor beta [3] and 0.53 on Adrenergic receptor beta [4]. For the same compound, the pD2 at Adrenergic receptor beta [2] was 3.44; on Adrenergic receptor beta [3], 4.49; at Adrenergic receptor beta [4], 4.22. Moreover, the Ratio in [5] was determined as 8800; in assay [7], 32600. Besides, in the assay with Felis catus [6], the Activity ratio worked out at 12700.
